ChEMBL document CHEMBL2311397, “Design and synthesis of cyclopropylamide analogues of combretastatin-A4 as novel microtubule-stabilizing agents” (J Med Chem, 2013)
Calls of active or inactive are those of the source. No cut-off for these calls is given here.

How the values were obtained:
A549 [1] = test: Cell cycle arrest in human A549 cells assessed as accumulation at G1 phase at 0.1 uM after 24 hrs by propidium iodide staining-based flow cytometry (reference value: 87.56 %); assay type: functional
A549 [2] = test: Effect on spindle microtubule dynamics in human A549 cells at 10 uM after 22 hrs by DAPI/FITC staining-based laser fluorescence confocal microscopic analysis; assay type: functional, cell-based
Summary of the method: (§1)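 Confocal imaging of A549 cells exposed for 22 h to compound or vehicle (0.2% DMSO final), added at 70% confluency after overnight growth. Fixation followed by 0.5% Triton X-100 permeabilization and 10% goat serum blocking; tubulin stained with FITC anti-α-tubulin (1:100, 2 h, 37 °C), nuclei counterstained with DAPI. Wide-field images taken at 10–15 random slide locations.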

A549 [3] = test: Cell cycle arrest in human A549 cells assessed as accumulation at G2/M phase at 0.1 uM after 24 hrs by propidium iodide staining-based flow cytometry (reference value: 2.78 %); assay type: functional
[4] = Cytotoxicity against human QGY cells after 48 hrs by MTT assay; assay type: functional, cell-based; conditions: Homo sapiens, QGY, 48 h
Summary of the method: (§2)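 Log-phase cells (40000–50000 cells/mL) grown in DMEM with 10% fetal calf serum (5% CO2, 37 °C) and exposed 48 h to five concentrations, 3–5 replicates. Read-out was MTT with absorbance at 570 nm; IC50 reported as mean ± SD of three independent experiments. Resistant A549 and HeLa sublines were made by stepwise paclitaxel selection; resistance index = IC50(resistant)/IC50(sensitive).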

A549 [5] = test: Cell cycle arrest in human A549 cells assessed as accumulation at S phase at 5 uM after 24 hrs by propidium iodide staining-based flow cytometry (reference value: 9.12 %); assay type: functional
A549 [6] = test: Cell cycle arrest in human A549 cells assessed as accumulation at S phase at 0.1 uM after 24 hrs by propidium iodide staining-based flow cytometry (reference value: 9.12 %); assay type: functional
K562 = test: Cytotoxicity against human K562 cells after 48 hrs by MTT assay; assay type: functional, cell-based; conditions: Homo sapiens, K562, 48 h; summary of the method: as §2
A549 [7] = test: Induction of apoptosis in human A549 cells assessed as necrotic cells at 1 uM after 24 hrs by annexin V-FITC/propidium iodide staining-based flow cytometry (reference value: 2.76%); assay type: functional
A549 [8] = test: Cell cycle arrest in human A549 cells assessed as accumulation at G2/M phase after 24 hrs by propidium iodide staining-based flow cytometry; assay type: functional
A549 [9] = test: Antimitotic activity against human A549 cells assessed as cell mitotic arrest at 1 uM after 22 hrs by DAPI/FITC staining-based laser fluorescence confocal microscopic analysis (reference value: 1.1 %); assay type: functional
HeLa [10] = test: Cytotoxicity against paclitaxel-resistant human HeLa cells after 48 hrs by MTT assay; assay type: functional, cell-based; summary of the method: as §2
A549 [11] = test: Cell cycle arrest in human A549 cells assessed as accumulation at G2/M phase at 10 uM after 24 hrs by propidium iodide staining-based flow cytometry (reference value: 2.78 %); assay type: functional
A549 [12] = test: Induction of apoptosis in human A549 cells assessed as late apoptotic cells at 1 uM after 24 hrs by annexin V-FITC/propidium iodide staining-based flow cytometry (reference value: 1.02%); assay type: functional
HeLa [13] = test: Resistance index, ratio of IC50 for paclitaxel-resistant human HeLa cells to IC50 for paclitaxel-sensitive human HeLa cells; assay type: functional; summary of the method: as §2
A549 [14] = test: Induction of apoptosis in human A549 cells assessed as late apoptotic cells at 5 uM after 24 hrs by annexin V-FITC/propidium iodide staining-based flow cytometry (reference value: 1.02%); assay type: functional
A549 [15] = test: Induction of apoptosis in human A549 cells assessed as early apoptotic cells at 1 uM after 24 hrs by annexin V-FITC/propidium iodide staining-based flow cytometry (reference value: 0.73 %); assay type: functional
Tubulin = test: (§3) Activation of tubulin (unknown origin) polymerization; assay type: protein-complex assay, Homo sapiens
Summary of the method: (§4)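 Purified brain tubulin (kit), final 3.0 mg/mL, in 80.0 mM PIPES sesquisodium pH 6.9, 2.0 mM MgCl2, 0.5 mM EGTA, 1 mM GTP, 10.2% glycerol; components prewarmed to 37 °C, reaction started by adding tubulin. A340 read each minute for 1 h. Single-point % stimulation used 10 μM compound; EC50 from 3.75, 7.5, 15, 30, 60 μM.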

Tubulin (Homo sapiens) = Tubulin (Homo sapiens) (UniProt P68371+Q9H4B7+P0DPH7+P68366+Q13509+Q71U36+P04350+Q3ZCM7+P07437+P68363+Q9BQE3+Q6PEY2+Q13885+Q9BVA1+Q9BUF5); test: as §3; assay type: protein-complex assay; summary of the method: as §4
A549 [16] = test: Cell cycle arrest in human A549 cells assessed as accumulation at S phase at 1 uM after 24 hrs by propidium iodide staining-based flow cytometry (reference value: 9.12 %); assay type: functional
A549 [17] = test: Cell cycle arrest in human A549 cells assessed as accumulation at G1 phase at 5 uM after 24 hrs by propidium iodide staining-based flow cytometry (reference value: 87.56 %); assay type: functional
A549 [18] = test: Cell cycle arrest in human A549 cells assessed as accumulation at G1 phase at 1 uM after 24 hrs by propidium iodide staining-based flow cytometry (reference value: 87.56 %); assay type: functional
Mus musculus = test: Toxicity in human A549 cells xenografted BALB/c nude mouse assessed as change in body weight at 100 to 500 mg/kg, ig; assay type: organism-based; set-up: dose 100-500 mg/kg, route intragastric; conditions: in vivo, po
Summary of the method: (§5)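 Male BALB/c nude mice, 5 weeks old (18–20 g), implanted subcutaneously in the right armpit with A549 tumor fragments (3 mm3). On day 13, at 100–200 mm3, daily intragastric dosing began: 100 or 500 mg/kg test compound, or 30 mg/kg paclitaxel, in Tween-80 diluted with saline. Vehicle given ip. Tumor volume and body weight followed; n = 6; inhibition rate at day 16.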

A549 [19] = test: Induction of apoptosis in human A549 cells assessed as necrotic cells at 10 uM after 24 hrs by annexin V-FITC/propidium iodide staining-based flow cytometry (reference value: 2.76%); assay type: functional
A549 [20] = test: Cytotoxicity against human A549 cells after 48 hrs by MTT assay; assay type: functional, cell-based; conditions: Homo sapiens, A549, 48 h; summary of the method: as §2
A549 [21] = test: Effect on microtubule dynamics in human A549 cells at 5 to 10 uM after 22 hrs by DAPI/FITC staining-based laser fluorescence confocal microscopic analysis; assay type: functional, cell-based; summary of the method: as §1
A549 [22] = test: Resistance index, ratio of IC50 for paclitaxel-resistant human A549 cells to IC50 for paclitaxel-sensitive human A549 cells; assay type: functional; summary of the method: as §2
A549 [23] = test: Effect on spindle microtubule dynamics in human A549 cells at 10 uM after 22 hrs by DAPI/FITC staining-based laser fluorescence confocal microscopic analysis
A549 [24] = test: Induction of apoptosis in human A549 cells assessed as viable cells at 10 uM after 24 hrs by annexin V-FITC/propidium iodide staining-based flow cytometry (reference value: 94.08%); assay type: functional; conditions: A549, 24 h, read-out: Activity
A549 [25] = test: Antitumor activity against human A549 cells xenografted in BALB/c nude mouse assessed as tumor growth inhibition at 500 mg/kg, ig measured on day 16; assay type: functional; conditions: A549, po, 384 h, route intragastric, read-out: TGI; summary of the method: as §5
A549 [26] = test: Cytotoxicity against paclitaxel-resistant human A549 cells after 48 hrs by MTT assay; assay type: functional, cell-based; conditions: A549, 48 h; summary of the method: as §2

For `COc1cc([C@@H]2C[C@]2(CO)C(=O)Nc2ccccc2Cl)cc(OC)c1OC`, the Activity (A549 [1]) was 78.7%, the Activity (A549 [2]) was “Active” and the Activity (A549 [3]) was 12.53%. For the same compound, the IC50 [4] was 15.7 µM, the Activity (A549 [5]) was 10.81% and the Activity (A549 [6]) was 9.54%. For the same compound, the IC50 (K562) was 16.9 µM, the Activity (A549 [7]) was 1.46% and the Activity (A549 [8]) was “Dose-dependent effect”. For the same compound, the Activity (A549 [9]) was 37.4%, the IC50 (HeLa [10]) was 10.7 µM and the Activity (A549 [11]) was 79.92%. For the same compound, the Activity (A549 [12]) was 2.82%, the “Ratio IC50” value (HeLa [13]) was 1.3 and the Activity (A549 [14]) was 1.36%. The Activity (A549 [15]) was 15.57%, the EC50 (Tubulin) was 19.7 µM and the Activity (Tubulin (Homo sapiens)) was “Dose-dependent effect”. It also gave an Activity (A549 [16]) of 9.96%, an Activity (A549 [17]) of 28.62% and an Activity (A549 [18]) of 38.41%. For the same compound, the Activity (Mus musculus) was “Non-toxic”, the Activity (A549 [19]) was 0.83% and the IC50 (A549 [20]) was 4.4 µM. The Activity (A549 [21]) was “Active”, the “Ratio IC50” value (A549 [22]) was 1.2 and the Activity (A549 [23]) was “Active”. For the same compound, the viability at 10 µM (A549 [24]) was 40.9%, the inhibition in vivo at 500 mg/kg (A549 [25]) was 55.9% and the IC50 (A549 [26]) was 5.3 µM.
